According to ChEMBL document CHEMBL1926528, “Formulating a new basis for the treatment against botulinum neurotoxin intoxication: 3,4-Diaminopyridine prodrug design and characterization” (Bioorg Med Chem, 2011):

Assays:
Acetylcholinesterase [1] = target: T1, Acetylcholinesterase (Electrophorus electricus, UniProt O42275); experiment: Prodrug activation assessed as Electrophorus electricus Type V-S acetylcholinesterase mediated 3,4-diaminopyridine release measured 3 hrs post enzymatic hydrolysis by reverse phase HPLC
T1 sequence (O42275 whole entry): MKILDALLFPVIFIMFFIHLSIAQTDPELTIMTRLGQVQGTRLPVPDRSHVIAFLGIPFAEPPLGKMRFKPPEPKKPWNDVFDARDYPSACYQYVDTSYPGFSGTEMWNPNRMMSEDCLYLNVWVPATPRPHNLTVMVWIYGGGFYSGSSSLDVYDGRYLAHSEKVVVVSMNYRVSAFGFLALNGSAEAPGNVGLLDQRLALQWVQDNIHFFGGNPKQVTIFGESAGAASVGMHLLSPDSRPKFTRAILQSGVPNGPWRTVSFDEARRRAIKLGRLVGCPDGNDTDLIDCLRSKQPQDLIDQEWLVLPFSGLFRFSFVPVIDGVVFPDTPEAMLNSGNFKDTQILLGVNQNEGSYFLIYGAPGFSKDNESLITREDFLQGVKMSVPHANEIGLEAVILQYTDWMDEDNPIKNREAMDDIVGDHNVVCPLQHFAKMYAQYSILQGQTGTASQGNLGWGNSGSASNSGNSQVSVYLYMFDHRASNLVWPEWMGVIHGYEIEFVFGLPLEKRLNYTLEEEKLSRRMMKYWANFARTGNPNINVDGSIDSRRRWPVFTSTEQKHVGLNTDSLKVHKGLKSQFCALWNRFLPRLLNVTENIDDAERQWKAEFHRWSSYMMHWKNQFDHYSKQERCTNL
How it was run: (§1)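 Prodrug at 500 µM was incubated with 1.0 U eel AChE or equine BChE in 100 mM sodium phosphate pH 8.0 for 3 h at 37°C. Reaction was quenched with glacial acetic acid. Released 3,4-DAP was measured by C18 reverse-phase HPLC (TFA water/acetonitrile gradient, 254 and 320 nm) and quantified from peak area against authentic standards.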

Butyrylcholinesterase [2] = target: T2, Butyrylcholinesterase (Equus caballus, UniProt Q9N1N9); experiment: Inhibition of equine serum BChE using butyrylthiocholine iodide as a substrate by spectrophotometric Ellman's assay
T2 sequence (Q9N1N9 whole entry): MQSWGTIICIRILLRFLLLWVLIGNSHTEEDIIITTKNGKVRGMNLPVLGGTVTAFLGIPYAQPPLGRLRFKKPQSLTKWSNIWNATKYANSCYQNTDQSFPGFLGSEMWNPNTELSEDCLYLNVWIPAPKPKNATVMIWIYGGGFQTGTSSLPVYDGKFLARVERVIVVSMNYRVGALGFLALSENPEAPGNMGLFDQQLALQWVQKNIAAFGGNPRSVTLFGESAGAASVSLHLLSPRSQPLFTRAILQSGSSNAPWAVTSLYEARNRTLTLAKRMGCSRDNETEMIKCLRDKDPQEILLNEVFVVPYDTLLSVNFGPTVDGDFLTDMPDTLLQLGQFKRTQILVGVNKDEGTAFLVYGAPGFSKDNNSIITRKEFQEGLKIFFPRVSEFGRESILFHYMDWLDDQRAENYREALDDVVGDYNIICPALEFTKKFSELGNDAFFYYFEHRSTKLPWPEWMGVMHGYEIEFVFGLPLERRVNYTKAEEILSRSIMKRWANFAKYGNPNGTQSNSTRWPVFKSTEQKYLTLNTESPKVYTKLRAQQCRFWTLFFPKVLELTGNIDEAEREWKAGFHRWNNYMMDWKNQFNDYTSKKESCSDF
How it was run: (§2)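 Ellman method at 37°C in 100 mM sodium phosphate pH 8.0 with 360 µM DTNB. Substrate was 100 µM acetylthiocholine iodide for eel AChE or butyrylthiocholine iodide for equine BChE, each reconstituted in 1% gelatin buffer. Prodrug ranged 500 µM to 2 µM. Reaction started with 0.5 U enzyme; linear rates read at 412 nm. IC50 and Ki came from non-linear regression, with Ki from varied inhibitor and substrate concentrations.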

Butyrylcholinesterase [3] = target: T2, Butyrylcholinesterase; experiment: Prodrug activation assessed as equine serum BChE-mediated 3,4-diaminopyridine release measured 3 hrs post enzymatic hydrolysis by reverse phase HPLC; conditions: horse; how it was run: as §1
Acetylcholinesterase [4] = target: T1, Acetylcholinesterase; experiment: Inhibition of Electrophorus electricus Type V-S acetylcholinesterase using […] as substrate by spectrophotometric Ellman's assay; how it was run: as §2
Serum = experiment: Half life mouse serum by reverse phase HPLC; type: ADME, cell-free
How it was run: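 15 µl of 10 mM prodrug stock went into 85 µL mouse serum from clotted blood, pre-warmed to 37°C. Samples were taken at 0–120 min and extracted with cold acetonitrile; proteins were removed by centrifugation. Breakdown product 3,4-DAP was followed by reverse-phase HPLC. Half-life was calculated from 1-hour endpoint samples.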

[5] = Half life in iv dosed mouse; type: ADME, organism-based; conditions: in vivo

Structure (SMILES)	Drug metabolism (Acetylcholinesterase [1]) [µM]	IC50 (Butyrylcholinesterase [2]) [µM]	Ki (Butyrylcholinesterase [2]) [µM]	Drug metabolism (Butyrylcholinesterase [3]) [µM]	IC50 (Acetylcholinesterase [4]) [µM]	Ki (Acetylcholinesterase [4]) [µM]	t1/2 (Serum) [min]	half-life [5] [min]
CC(=O)Oc1ccc(COC(=O)Nc2ccncc2N)cc1	0	10.6	1.6	0	49.4	10.9	–	–
CCC(=O)Oc1ccc(COC(=O)Nc2ccncc2N)cc1	145	129	25	82	5.2	5.7	1.2	–
CCCC(=O)Oc1ccc(COC(=O)Nc2ccncc2N)cc1	10	111	14.4	71	48.8	12.1	–	–
CC(C)C(=O)Oc1ccc(COC(=O)Nc2ccncc2N)cc1	105	122	42	82	8.5	3.9	1.9	–
CC(C)CC(=O)Oc1ccc(COC(=O)Nc2ccncc2N)cc1	12	87.7	38.4	83	11.9	55.4	–	–
Nc1cnccc1NC(=O)OCc1ccc(OC(=O)C2CCCC2)cc1	34	77.5	37.2	79	11.6	6.8	–	–
Nc1cnccc1NC(=O)OCc1ccc(OC(=O)c2ccccc2)cc1	1	392	–	0	167	–	–	–
COc1cccc(C(=O)Oc2ccc(COC(=O)Nc3ccncc3N)cc2)c1	2	61.7	–	0	163	–	–	–
Nc1cnccc1NC(=O)OCc1ccc(OC(=O)Cc2ccccc2)cc1	0	32.2	30.7	0	136	–	–	–
CC(C)C(=O)OCc1ccccc1COC(=O)Nc1ccncc1N	29	> 500	–	5	496	–	–	–
CC(C)C(=O)OCCOC(=O)Nc1ccncc1N	0	61.9	> 500	4	25.9	> 500	–	–
COC(=O)Nc1cnccc1N	0	> 500	–	0	> 500	–	–	–
COC(=O)Nc1ccncc1NC(=O)OC	0	417	> 500	0	36.3	> 500	–	–
COC(=O)Nc1ccncc1N	0	491	–	0	45.6	–	–	–
CC(=O)Nc1ccncc1N	0	> 500	173	0	61.3	32.5	–	–
CC(=O)Nc1ccncc1NC(C)=O	0	404	–	0	34.2	–	–	–
Nc1cnccc1NC(=O)c1ccccc1	0	> 500	–	0	> 500	–	–	–
Nc1cnccc1NC(=O)C1CCCC1	4	> 500	–	8	> 500	–	–	–
CC(C)OC(=O)CCC(=O)Nc1ccncc1N	3.4	97.4	62	5.8	88.3	3.2	165	–
Nc1cncc(N)c1N	–	–	–	–	–	–	–	18.6
C#CC[n+]1ccc(N)c(N)c1	–	–	–	–	–	–	–	72
